Experimental data taken from ChEMBL document CHEMBL1795290, “Simplification of the tetracyclic SIRT1-selective inhibitor MC2141: coumarin- and pyrimidine-based SIRT1/2 inhibitors with different selectivity profile” (Bioorg Med Chem, 2011).
The source made the active and inactive calls. The calls are words filed in the database; no cut-off is given here.

Columns and labels:
[1] = system: U-937; assay: Induction of granulocytic differentiation in human U937 cells assessed as change in CD11c expression at 50 uM […] by FACS assay; type: functional
[2] = system: U-937; assay: Toxicity in human U937 cells at 50 uM incubated for 30 hrs; type: cell-based; conditions: u-937, 30 h
[3] = target: T1, NAD-dependent protein deacetylase sirtuin-1 (Homo sapiens, UniProt Q96EB6); assay: Inhibition of human recombinant SIRT1 expressed in Escherichia coli incubated at 37 degC for 2 hrs by Fluor de Lys fluorescence assay
T1 sequence (Q96EB6 whole entry): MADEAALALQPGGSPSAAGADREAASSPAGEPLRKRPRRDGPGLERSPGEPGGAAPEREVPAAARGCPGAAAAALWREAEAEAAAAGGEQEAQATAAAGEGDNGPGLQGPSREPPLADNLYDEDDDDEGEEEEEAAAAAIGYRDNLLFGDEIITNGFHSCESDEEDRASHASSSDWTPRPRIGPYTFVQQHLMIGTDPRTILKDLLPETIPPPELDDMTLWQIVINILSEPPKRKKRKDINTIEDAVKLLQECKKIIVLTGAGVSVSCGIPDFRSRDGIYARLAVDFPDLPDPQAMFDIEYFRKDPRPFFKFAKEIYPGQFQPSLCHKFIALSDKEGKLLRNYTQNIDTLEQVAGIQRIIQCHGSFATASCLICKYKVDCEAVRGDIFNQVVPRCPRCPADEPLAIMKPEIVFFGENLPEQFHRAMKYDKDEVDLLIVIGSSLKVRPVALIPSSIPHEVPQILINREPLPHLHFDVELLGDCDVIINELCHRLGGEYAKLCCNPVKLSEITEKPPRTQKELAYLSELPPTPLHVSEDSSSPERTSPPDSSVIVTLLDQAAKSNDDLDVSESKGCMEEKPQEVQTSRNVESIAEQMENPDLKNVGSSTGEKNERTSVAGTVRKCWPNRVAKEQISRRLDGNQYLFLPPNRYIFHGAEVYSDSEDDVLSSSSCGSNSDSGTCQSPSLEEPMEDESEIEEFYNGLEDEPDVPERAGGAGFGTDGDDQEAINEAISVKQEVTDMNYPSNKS
Procedure, shortened: (§1)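 Human recombinant enzymes expressed in E. coli: SIRT1 at 2 U, SIRT2 at 7 U. Two-stage assay with a deacetylation step at 37 °C for 2 h, using Fluor de Lys-SIRT1/2 substrate with NAD+ and compound (50 µM single point or a concentration series). IC50 obtained by curve fitting.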

[4] = system: U-937; assay: Induction of apoptosis in human U937 cells assessed as caspase 3/7 activation at 50 uM incubated for 30 hrs by FACS assay based B-Bridge method; type: functional
Procedure, shortened: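 U937 cells were treated at 50 µM for 30 h. Apoptosis was scored as caspase 3–7 activation using a caspase 3–7 detection kit, with FACS read-out.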

[5] = target: T2, NAD-dependent protein deacetylase sirtuin-2 (Homo sapiens) (UniProt Q8IXJ6); assay: Inhibition of human recombinant SIRT2 expressed in Escherichia coli at 50 uM incubated at 37 degC for 2 hrs by Fluor de Lys fluorescence assay; procedure, shortened: as §1
T2 sequence (whole entry): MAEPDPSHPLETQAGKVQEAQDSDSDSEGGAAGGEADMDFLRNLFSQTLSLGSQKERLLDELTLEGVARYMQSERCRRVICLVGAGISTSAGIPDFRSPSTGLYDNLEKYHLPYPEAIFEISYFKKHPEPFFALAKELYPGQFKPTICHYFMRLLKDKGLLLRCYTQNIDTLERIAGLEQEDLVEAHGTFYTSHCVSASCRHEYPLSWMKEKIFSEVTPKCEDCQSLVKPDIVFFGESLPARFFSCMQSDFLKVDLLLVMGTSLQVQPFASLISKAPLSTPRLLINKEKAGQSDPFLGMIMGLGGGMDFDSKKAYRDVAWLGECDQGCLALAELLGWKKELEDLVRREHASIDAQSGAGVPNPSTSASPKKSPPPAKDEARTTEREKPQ

[6] = target: T3, NAD-dependent protein deacetylase sirtuin-1 (Homo sapiens) (UniProt Q96EB6); assay: Inhibition of human recombinant SIRT1 expressed in Escherichia coli at 50 uM incubated at 37 degC for 2 hrs by Fluor de Lys fluorescence assay; procedure, shortened: as §1
T3 sequence (whole entry): T1 sequence (Q96EB6 whole entry)

[7] = target: T4, NAD-dependent protein deacetylase sirtuin-2 (Homo sapiens, UniProt Q8IXJ6); assay: Inhibition of human recombinant SIRT2 expressed in Escherichia coli incubated at 37 degC for 2 hrs by Fluor de Lys fluorescence assay; procedure, shortened: as §1
T4 sequence (Q8IXJ6 whole entry): T2 sequence (whole entry)

[8] = system: U-937; assay: Cell cycle arrest in human U937 cells assessed as accumulation at G2/M phase at 50 uM incubated for 30 hrs by flow cytometry; type: functional, cell-based
Procedure, shortened: (§2)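 U937 leukaemia cells were exposed to compound at 50 µM for 30 h. Then 2.5 × 10^5 cells were resuspended in hypotonic buffer (0.1% Triton X-100, 0.1% sodium citrate, 50 µg/mL propidium iodide, RNase A) and kept 30 min in the dark. DNA content was read by flow cytometry and cell-cycle phases were modelled. Run in triplicate.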

[9] = system: U-937; assay: Cell cycle arrest in human U937 cells assessed as accumulation at G1/S phase at 50 uM incubated for 30 hrs by flow cytometry; type: functional, cell-based; procedure, shortened: as §2
[10] = system: U-937; assay: Cell cycle arrest in human U937 cells assessed as accumulation at G1 phase at 50 uM incubated for 30 hrs by flow cytometry; type: functional, cell-based; procedure, shortened: as §2

SMILES | Activity [1] | Activity [2] | IC50 [3] [µM] | Activity [4] | inhibition [5] [%] | inhibition [6] [%] | IC50 [7] [µM] | Activity [8] | Activity [9] | Activity [10]
O=c1[nH]c(=S)[nH]c(CCc2ccccc2)c1Cc1c(O)ccc2ccccc12 | inactive | Non-toxic | 17.5 | Active | 49.8 | 83 | 50.8 | – | – | –
O=c1nc2oc3ccc4ccccc4c3cc-2c(=O)n1-c1ccccc1 | inactive | – | – | – | – | – | – | Active | – | –
O=C1Oc2ccc3ccccc3c2CC1C(=O)c1ccccc1 (centres undefined) | – | Non-toxic | 112 | Active | 20.2 | 32.1 | 179 | – | Active | –
O=C1Oc2ccc3ccccc3c2CC1C(=O)c1ccc(Cl)cc1 (centres undefined) | >30% | Non-toxic | – | – | 89.5 | 17.1 | – | Active | – | –
O=c1[nH]c(=S)[nH]c(-c2ccc3ccccc3c2)c1Cc1c(O)ccc2ccccc12 | inactive | Non-toxic | 12.4 | Active | 47.9 | 83 | 49.9 | – | – | Active
